The source of these data is ChEMBL document CHEMBL1137287, “Peptidyl-urea based inhibitors of soluble epoxide hydrolases” (Bioorg Med Chem Lett, 2006).

The structures appear in SMILES notation.

In data set [1] the target is T1, Bifunctional epoxide hydrolase 2 (Homo sapiens, UniProt P34913).
T1 sequence (P34913 whole entry): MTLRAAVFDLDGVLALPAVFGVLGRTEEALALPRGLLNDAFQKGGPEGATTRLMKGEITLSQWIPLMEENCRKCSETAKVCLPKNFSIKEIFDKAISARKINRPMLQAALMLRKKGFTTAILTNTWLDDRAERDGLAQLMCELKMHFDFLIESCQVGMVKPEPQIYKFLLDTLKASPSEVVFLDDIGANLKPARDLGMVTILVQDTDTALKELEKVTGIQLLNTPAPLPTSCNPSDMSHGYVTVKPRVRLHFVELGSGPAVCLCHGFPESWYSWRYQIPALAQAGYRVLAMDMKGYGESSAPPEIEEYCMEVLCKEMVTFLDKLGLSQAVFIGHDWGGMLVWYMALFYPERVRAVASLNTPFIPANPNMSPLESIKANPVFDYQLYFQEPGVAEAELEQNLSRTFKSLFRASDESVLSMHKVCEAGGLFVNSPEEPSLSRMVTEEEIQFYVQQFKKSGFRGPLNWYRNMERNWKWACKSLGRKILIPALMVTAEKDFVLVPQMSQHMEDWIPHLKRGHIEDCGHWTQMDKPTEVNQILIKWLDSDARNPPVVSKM
The data set can be described thus: Inhibition of human recombinant soluble Epoxide hydrolase.

The target in data set [2] is T2, Bifunctional epoxide hydrolase 2 (Mus musculus, UniProt P34914).
T2 sequence (P34914 whole entry): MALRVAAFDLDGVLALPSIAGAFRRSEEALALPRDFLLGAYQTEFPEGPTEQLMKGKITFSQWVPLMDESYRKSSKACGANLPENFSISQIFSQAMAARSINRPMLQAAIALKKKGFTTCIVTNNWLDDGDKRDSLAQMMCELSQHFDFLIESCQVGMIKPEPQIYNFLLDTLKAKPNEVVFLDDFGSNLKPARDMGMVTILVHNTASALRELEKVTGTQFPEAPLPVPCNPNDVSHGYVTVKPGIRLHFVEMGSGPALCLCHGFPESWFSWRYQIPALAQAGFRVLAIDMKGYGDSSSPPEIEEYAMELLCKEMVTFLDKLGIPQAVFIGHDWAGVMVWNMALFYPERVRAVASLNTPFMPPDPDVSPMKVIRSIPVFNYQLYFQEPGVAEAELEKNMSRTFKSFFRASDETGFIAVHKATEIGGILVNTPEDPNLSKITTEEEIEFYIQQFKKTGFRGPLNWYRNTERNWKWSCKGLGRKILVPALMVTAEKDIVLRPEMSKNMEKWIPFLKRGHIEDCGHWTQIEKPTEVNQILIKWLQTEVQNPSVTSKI
The data set can be described thus: Inhibition of mouse recombinant soluble Epoxide hydrolase.

A short description of data set [3]: Solubility in sodium phosphate buffer at pH 7.4. In kind it is physicochemical. In a few lines: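 Solubility measured in sodium phosphate buffer, 100 mM, pH 7.4, following a previously described procedure.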
Data set [4] in a line: Plasma concentration in dog at 0.3 mg/kg, po after 60 min. In kind it is ADME, organism-based, Canis lupus familiaris. Also noted: dose 0.3 mg/kg, route oral. In a few lines: (§1)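 Dogs given oral dose of 0.3 mg/kg per inhibitor, three different inhibitors per dog per experiment, formulated at 6 mg/mL in triglycerides (tristearate, 6 mL). AUC estimated from plasma concentration (nM) versus time (min) plot.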

A short description of data set [5]: AUC in dog at 0.3 mg/kg, po. As to conditions: plasma. Also noted: dose 0.3 mg/kg, route oral. Format: ADME, organism-based, Canis lupus familiaris. A digest of the protocol:
as §1

A short description of data set [6]: Plasma concentration in dog at 0.3 mg/kg, po after 15 min. Format: ADME, organism-based, Canis lupus familiaris. Also noted: dose 0.3 mg/kg, route oral. A digest of the protocol:
as §1

Data set [7] in a line: Plasma concentration in dog at 0.3 mg/kg, po after 30 min. Also noted: dose 0.3 mg/kg, route oral. Format: ADME, organism-based, Canis lupus familiaris. A digest of the protocol:
as §1

Data set [8] in a line: Plasma concentration in dog at 0.3 mg/kg, po after 120 min. In kind it is ADME, organism-based, Canis lupus familiaris. Also noted: dose 0.3 mg/kg, route oral. In a few lines:
as §1

The nature of data set [9]: Plasma concentration in dog at 0.3 mg/kg, po after 360 min. In kind it is ADME, organism-based, Canis lupus familiaris. The arrangement: dose 0.3 mg/kg, route oral. In a few lines: as §1
A short description of data set [10]: Plasma concentration in dog at 0.3 mg/kg, po after 180 min. Format: ADME, organism-based, Canis lupus familiaris. The arrangement: dose 0.3 mg/kg, route oral. In a few lines: as §1
Data set [11] in a line: Plasma concentration in dog at 0.3 mg/kg, po after 300 min. Format: ADME, organism-based, Canis lupus familiaris. The arrangement: dose 0.3 mg/kg, route oral. A digest of the protocol:
as §1

A short description of data set [12]: Plasma concentration in dog at 0.3 mg/kg, po after 240 min. In kind it is ADME, organism-based, Canis lupus familiaris. Also noted: dose 0.3 mg/kg, route oral. In a few lines: as §1
A short description of data set [13]: Plasma concentration in dog at 0.3 mg/kg, po after 480 min. In kind it is ADME, organism-based, Canis lupus familiaris. Also noted: dose 0.3 mg/kg, route oral. In a few lines: as §1

Broadly, the IC50 is the concentration that gives 50% inhibition. One may read the solubility as how much of the substance goes into solution per volume. A lower solubility goes with a poorly soluble substance. Take `CC(C)[C@H](NC(=O)CCCNC(=O)NC1CCCCC1)C(=O)O`: the IC50 in data set [1] amounted to 17 µM; in data set [2], 1.4 µM. Also, the solubility in data set [3] is > 500 µM.

In general, Ki refers to the dissociation constant of the complex between target and ligand, obtained from inhibition or displacement. As a reminder, the AUC is the area under the concentration-time curve, a measure of exposure. Read a high AUC as high exposure. Take `O=C(CCCCCNC(=O)NC12CC3CC(CC(C3)C1)C2)N[C@@H](Cc1ccccc1)C(=O)N[C@@H](Cc1c[nH]c2ccccc12)C(=O)O`: the Ki in [1] is 0.015 µM. In addition, the concentration at 1 h in data set [4] was found to be 0.33 nM. Besides, in [5], the AUC was < 1.67 nM·h. Moreover, the concentration at 0.25 h in data set [6] was determined as 0.62 nM. In addition, the concentration at 0.5 h in data set [7] is 0.82 nM. Moreover, the solubility in data set [3] is > 500 µM.

Consider `O=C(O)CCCNC(=O)NC1CCCCC1`, for which the IC50 stood at 36 µM in data set [1] and 1.9 µM in [2].

As to `O=C(O)CCCCCCCCCCCNC(=O)NC12CC3CC(CC(C3)C1)C2`, the concentration at 2 h in data set [8] was found to be 26.3 nM. Besides, the concentration at 6 h in [9] amounted to 1.17 nM. The compound also had a concentration at 1 h in data set [4] of 30.7 nM. The compound also yielded a concentration at 3 h in [10] of 13.4 nM. The concentration at 5 h in data set [11] was 1.61 nM. Also, the concentration at 4 h in data set [12] amounted to 6.12 nM. In addition, the concentration at 0.25 h in data set [6] was determined as 6.97 nM. The compound also displayed a concentration at 0.5 h in data set [7] of 20.4 nM. The concentration at 8 h in [13] was found to be 0.86 nM.

For the compound `N=C(N)NCCC[C@H](NC(=O)CCCNC(=O)NC1CCCCC1)C(=O)O`, the IC50 was found to be 25 µM in data set [1] and 1 µM in [2]. The solubility in data set [3] was > 500 µM.

With `O=C(CCCNC(=O)NC1CCCCC1)N[C@@H](Cc1ccccc1)C(=O)O`, the IC50 in [1] came to 21 µM; in data set [2] it was 1.6 µM. Also, the solubility in [3] is > 500 µM.

For the compound `O=C(CCCCCNC(=O)NC1CCCCC1)N[C@@H](Cc1ccccc1)C(=O)O` (stereo in doubt; form 1), the figures for the IC50 in data set [1] and in data set [2] were 2.7 µM and 0.15 µM, respectively.

As to `O=C(CCCCCNC(=O)NC1CCCCC1)N[C@@H](Cc1cnc[nH]1)C(=O)O`, the results for the IC50 in [1] and in [2] were > 100 µM and 0.06 µM, respectively. In addition, in data set [3], the solubility was > 500 µM.

Consider `O=C(CNC(=O)NC1CCCCC1)N[C@@H](Cc1ccccc1)C(=O)O`, for which the IC50 in data set [1] is > 100 µM; in data set [2] it was 18 µM. The solubility in data set [3] was > 500 µM.

Consider `O=C(O)CC[C@H](NC(=O)CNC(=O)NC1CCCCC1)C(=O)O`, for which the IC50 in data set [1] and in [2] was > 100 µM in each case. Further, in data set [3], the solubility is > 500 µM.

On to `O=C(O)CC[C@H](NC(=O)CCCNC(=O)NC1CCCCC1)C(=O)O`, for which the IC50 is 24 µM in data set [1] and 1.7 µM in data set [2]. Besides, in [3], the solubility is > 500 µM.

Take `O=C(CCCNC(=O)NC1CCCCC1)N[C@@H](Cc1cnc[nH]1)C(=O)O`: the IC50 was 30 µM in [1] and 0.05 µM in data set [2]. Also, the solubility in data set [3] is > 500 µM.

On to `COC(=O)CCCCCNC(=O)NC1CCCCC1`, for which the concentration for half-maximal inhibition (IC50) worked out at 3.2 µM in data set [1] and 0.11 µM in data set [2].

Regarding `O=C(CNC(=O)NC1CCCCC1)N[C@@H](Cc1cnc[nH]1)C(=O)O`, the figures for the IC50 in data set [1] and in [2] were > 100 µM and 36 µM, respectively. For the same compound, in [3], the solubility was > 500 µM.

Turning to `CC(C)[C@H](NC(=O)CNC(=O)NC1CCCCC1)C(=O)O`, the IC50 in data set [1] and in data set [2] was > 100 µM throughout. The solubility in data set [3] was > 500 µM.

Turning to `NC(N)=NCCC[C@H](NC(=O)CCCCCNC(=O)NC1CCCCC1)C(=O)O`, the IC50 in [1] was > 100 µM; in [2], 0.23 µM. Moreover, the solubility in data set [3] was > 500 µM.

Consider `O=C(O)CCCCCNC(=O)NC1CCCCC1`, for which the IC50 in data set [1] is > 100 µM; in [2] it was 24 µM.

On to `O=C(O)CC[C@H](NC(=O)CCCCCNC(=O)NC1CCCCC1)C(=O)O`, for which the IC50 in data set [1] is > 100 µM; in [2] it was 51 µM. Further, the solubility in data set [3] was > 500 µM.

For the compound `CC(C)[C@H](NC(=O)CCCCCNC(=O)NC1CCCCC1)C(=O)O`, the figures for the 50% inhibitory concentration (IC50) in data set [1] and in data set [2] were 41 µM and 0.56 µM, respectively. Moreover, the solubility in data set [3] is > 500 µM.

As to `O=C(O)CNC(=O)NC1CCCCC1`, the IC50 in [1] and in [2] was > 100 µM throughout.

In the case of `NC(N)=NCCC[C@H](NC(=O)CNC(=O)NC1CCCCC1)C(=O)O`, the half-maximal inhibitory concentration (IC50) in data set [1] and in data set [2] was > 100 µM in each case. Also, the solubility in [3] is > 500 µM.
